# Screening results: PubChem BioAssay, Broad Institute
# GASC1 inh – blocks human GASC-1 (KDM4C) demethylase activity. inhibition, % at 12.5 µM. GST-KDM4C 2-372, H3K9me3 peptide, LANCE TR-FRET. Q9H3R0. 96,000 compounds, 0.15% hits;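 active = mean replicate inhibition above about 25%, with at least 55% of replicates also reaching it, limit read from the data, passing the limit was not always enough; inconclusive = only one of those two conditions met; inactive = neither condition met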
# Target sequence (Q9H3R0 2-372 limits assumed): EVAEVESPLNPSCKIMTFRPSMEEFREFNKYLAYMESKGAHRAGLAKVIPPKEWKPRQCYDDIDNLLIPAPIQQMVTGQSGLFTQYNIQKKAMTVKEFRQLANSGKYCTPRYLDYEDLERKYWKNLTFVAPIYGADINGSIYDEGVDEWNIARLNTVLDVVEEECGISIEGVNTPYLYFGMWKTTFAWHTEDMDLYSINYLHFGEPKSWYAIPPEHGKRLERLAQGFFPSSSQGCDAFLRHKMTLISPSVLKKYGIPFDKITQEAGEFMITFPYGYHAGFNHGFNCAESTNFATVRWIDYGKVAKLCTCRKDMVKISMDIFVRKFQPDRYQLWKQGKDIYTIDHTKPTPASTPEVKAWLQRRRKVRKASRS
#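 Material: GST-tagged GASC-1 (JMJD2C) catalytic fragment, aa 2-372 / Quantity: enzyme final amount 10 nM / Medium: HEPES buffer, pH 7.5, plus ascorbate / Doses: one test concentration per compound / Incubation: 30 min reaction, 60 min detection, RT / Measured by: LANCE TR-FRET / Read-out: inhibition from TR-FRET ratio decrease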
# IDH1 mut inh – inhibitors of human IDH1 R132H | inhibition, % at 10 µM | O75874 | IDH1 R132H reductase, diaphorase/resazurin fluorescence, 60 min | 70,000 compounds, 0.18% hits | AID 624101; in the data active = inhibition above about 34%; inconclusive = no clear call, values can overlap the other calls; inactive = below about 11%;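 note: 0% = DMSO and 100% = no enzyme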
# T cruzi growth-1 – inhibitors of T. cruzi proliferation; T. cruzi beta-gal in NIH3T3, GalScreen luminescence, 90 h; inhibition, % at 8.34 µM; 77,000 compounds, 5.9% hits;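 active = mean inhibition above about 93%, with at least 55% of replicates each passing it, limit read from the data, passing the limit was not always enough; inconclusive = only one of those two conditions holds; inactive = neither condition holds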
# Pf Dd2 growth – blocks growth of Plasmodium falciparum Dd2 parasites. P. falciparum Dd2 growth, SYBR Green, 72 h; stronger effect = lower value. 94,000 compounds, 2.3% hits. activity change, % at 10 µM; in the data active = activity change below about -80%; inconclusive = no clear call, values can overlap the other calls
# T cruzi growth-2 – blocks T. cruzi growth in NIH3T3 host cells; shares compounds with T cruzi growth-1; T. cruzi beta-gal in NIH3T3, GalScreen luminescence, 90 h; inhibition, % at 8.35 µM; 5,600 compounds, 72% hits;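 active = mean replicate inhibition above about 95% and at least 55% of replicates individually reaching it, limit read from the data; inconclusive = only one of the two criteria is met; inactive = neither criterion is met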
# T cruzi growth-3 – inhibitors of T. cruzi proliferation; inhibition, % at 2.09 µM; shares compounds with T cruzi growth-1; 5,600 compounds, 21% hits; AID 651740; T. cruzi beta-gal in NIH3T3, GalScreen luminescence, 90 h;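 active = mean inhibition above about 95%, with at least 55% of replicates also reaching it, limit read from the data; inconclusive = meets just one of the two conditions; inactive = meets neither condition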;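 note: plate controls were neutral control median for no effect and positive control median for full effect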
# NIH3T3 tox – cytotoxicity in mouse NIH/3T3 fibroblasts. cytotoxicity (signal decrease), % at 8.35 µM. 5,600 compounds, 14% hits. AID 651742. shares compounds with T cruzi growth-1. NIH/3T3 viability, CellTiter-Glo ATP luminescence, 90 h;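 active = mean signal decrease across replicates above about 35% based on untreated-well scatter, with enough replicates individually passing, limit read from the data; inconclusive = no rule stated though some were filed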;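 note: 0% = median of neutral control wells and 100% = median of positive control wells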
# NIH3T3 tox 2 – cytotoxicity in mouse NIH/3T3 fibroblasts; inhibition, % at 24.9 µM; shares compounds with T cruzi growth-1; NIH/3T3 viability, CellTiter-Glo ATP luminescence, 90 h; 5,600 compounds, 56% hits; AID 651744;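 active = mean loss of cell viability signal at or above a set limit, and enough replicates individually reaching it; inconclusive = meets only the mean limit or only the replicate share; inactive = meets neither condition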;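 note: 0% = median of neutral control wells and 100% = median of positive control wells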
# Numbers without * were called inactive; ? = inconclusive; / = not tested or not shown; ! = not confirmed by another sample. Shown are actives, neighbours in structure and some others; about 5.8% of the full set was active somewhere.
SMILES,GASC1 inh,IDH1 mut inh,T cruzi growth-1,Pf Dd2 growth,T cruzi growth-2,T cruzi growth-3,NIH3T3 tox,NIH3T3 tox 2
C[C@H]1CCCCO[C@H](CN(C)CC2CCCCC2)[C@@H](C)CN([C@@H](C)CO)C(=O)c2cc(NC(=O)Nc3ccc(F)cc3)ccc2O1,-2,0,115*,-83*,97*,114*,47*,103*
CC(=O)c1ccc(NC(=O)CSc2nnc(C34CC5CC(CC(C5)C3)C4)n2C)cc1,/,0,/,/,/,/,/,/
CN1c2ccc(-c3ccccc3F)cc2[C@H]2[C@H](CCN2C(=O)c2cccc(F)c2)[C@H]1CO,0,/,?,11,107*,81,12,103*
C[C@@H]1CN([C@H](C)CO)S(=O)(=O)c2ccc(C#Cc3ccc(F)cc3)cc2O[C@H]1CN(C)S(=O)(=O)c1ccc(F)cc1,0,-3,110*,-34,98*,110*,41*,55*
Cc1ccc(C)c(NC(=O)Cn2cc([N+](=O)[O-])cn2)c1,/,0,/,/,/,/,/,/
COc1ccc(S(=O)(=O)Nc2ccc3c(c2)C(=O)N([C@H](C)CO)C[C@H](C)[C@@H](CN(C)C(=O)Nc2ccc(C(F)(F)F)cc2)OCCCC[C@H](C)O3)cc1,/,/,101*,-72,109*,116*,10,13
COc1ccccc1C#Cc1ccc2c(c1)O[C@H](CN(C)Cc1ccccc1)[C@H](C)CN([C@@H](C)CO)S2(=O)=O,-4,1,123*,-72,105*,115*,-16,-22
Cc1ccc(S(=O)(=O)N(C)C[C@H]2Oc3ncc(C#CCC(C)C)cc3C(=O)N([C@@H](C)CO)C[C@H]2C)cc1,0,-1,105*,-38,104*,77,33,93*
Cc1cc2ncn(CC(O)COc3ccccc3Cl)c2cc1C (stereo not given),/,0,/,/,/,/,/,/
COc1cccc(S(=O)(=O)N2CCCCN3[C@H](C2)[C@H](c2ccc(-c4cccnc4)cc2)[C@@H]3CO)c1,-1,/,105*,-58,103*,88,4,6
O=C(CSc1nc(C(F)(F)F)cc(=O)[nH]1)Nc1ccc(F)cc1,/,2,/,/,/,/,/,/
CC(C)CC#Cc1ccc2c(c1)O[C@@H](CN(C)C(=O)c1ccccc1)[C@H](C)CN([C@@H](C)CO)S2(=O)=O,-2,0,116*,-69,110*,57,39*,108*
COc1ccc(CNCCSc2nnnn2C)cc1,/,0,/,/,/,/,/,/
C[C@@H]1CCCCO[C@@H](CN(C)S(=O)(=O)c2ccccc2)[C@H](C)CN([C@@H](C)CO)C(=O)c2cc(NC(=O)Nc3ccc(C(F)(F)F)cc3)ccc2O1,2,/,109*,-75,104*,115*,13,1
CC(C)NC(=O)N(C)C[C@@H]1Oc2c(NC(=O)Nc3ccc(C(F)(F)F)cc3)cccc2C(=O)N([C@@H](C)CO)C[C@H]1C,10,/,19,-13,/,/,/,/
CN(C)CC#Cc1ccc([C@@H]2[C@H](CO)N3CCCCN(C(=O)Nc4cc(F)ccc4F)C[C@@H]23)cc1,4,/,?,-39,93,73,9,98*
C[C@H]1CCCCO[C@H](CN(C)C(=O)Nc2ccc(F)cc2)[C@@H](C)CN([C@@H](C)CO)C(=O)c2cc(NC(=O)Nc3ccc(C(F)(F)F)cc3)ccc2O1,-2,/,86,-57,/,/,/,/
C[C@@H]1CCCCO[C@H](CN(C)Cc2ccccc2)[C@@H](C)CN([C@@H](C)CO)C(=O)c2cc(NS(=O)(=O)c3ccc(Cl)cc3)ccc2O1,0,/,106*,-43,95*,76,27,104*
O=S(=O)(c1ccccc1F)N1C[C@H]2[C@@H](c3ccccc31)[C@@H](CO)N2Cc1ccc2c(c1)OCO2,-8,/,99*,-26,103*,100*,25,-15
O=C(Nc1ccccc1)N1CCCCN2[C@H](C1)[C@H](c1ccc(-c3ccccc3)cc1)[C@@H]2CO,0,/,128*,-69,103*,43,12,9
CCOC(=O)CCCSc1nc2c(c(C(F)(F)F)c1C#N)CC(C)CC2 (stereo not given),/,0,/,/,/,/,/,/
Cn1c(SCC(=O)Nc2cccc3ccccc23)nnc1-c1ccc(F)cc1,/,1,/,/,/,/,/,/
O=C1NC(=O)C(C(CC(=O)c2ccccc2)c2ccccc2Br)C(=O)N1 (stereo not given),/,0,/,/,/,/,/,/
C[C@@H]1CCCCO[C@@H](CN(C)Cc2ccccc2)[C@@H](C)CN([C@H](C)CO)C(=O)c2cc(NC(=O)Nc3ccc(F)cc3)ccc2O1,0,/,101*,28,107*,56,12,14
COC(=O)c1cccc(NC(=O)COc2cc(C)ccc2C)c1,/,0,/,/,/,/,/,/
SMILES,GASC1 inh,IDH1 mut inh,T cruzi growth-1,Pf Dd2 growth,T cruzi growth-2,T cruzi growth-3,NIH3T3 tox,NIH3T3 tox 2
COc1ccc(S(=O)(=O)Nc2ccc3c(c2)CC(=O)N([C@H](C)CO)C[C@H](C)[C@@H](CN(C)Cc2ccccc2)O3)cc1,0,-6,99*,-35,104*,45,-10,-17
C[C@H](CO)N1C[C@H](C)[C@H](CN(C)C(=O)c2ccccc2F)Oc2ncc(C#Cc3ccccc3)cc2C1=O,1,/,-19,-60,/,/,/,/
COc1ccccc1NC(=O)N1C[C@H](O)COC[C@H]2O[C@H](CC(=O)NCCc3ccncc3)CC[C@@H]21,-1,/,?,/,36,-3,-1,-1
O=C(CN1C(=O)C2C3CC(c4ccccc4)C(C3)C2C1=O)Nc1cccc([N+](=O)[O-])c1 (stereo not given),/,0,/,/,/,/,/,/
C[C@@H]1CCCCO[C@H](CN(C)C(=O)Nc2ccc(F)cc2)[C@H](C)CN([C@H](C)CO)C(=O)c2cc(NC(=O)CCC(F)(F)F)ccc2O1,0,/,98*,-72,85,72,11,32*
C[C@@H]1CN([C@H](C)CO)C(=O)c2cc(C#Cc3ccccc3F)cnc2O[C@@H]1CN(C)S(=O)(=O)c1ccccc1F,-2,0,106*!,-40,107*,69,55*,54*
O=C(C(NS(=O)(=O)c1cccc2nsnc12)c1ccccc1)N1CCc2ccccc21 (stereo not given),/,0,/,/,/,/,/,/
COc1ccc(-c2ccc([C@@H]3[C@H](CO)N4CCCCN(C(=O)NC(C)C)C[C@@H]34)cc2)cc1,1,/,109*,-17,108*,67,10,45*
